High-throughput results as filed in PubChem.
STAT1 act: STAT1 signaling activators, primary screen, cell-based, HTS, luciferase reporter; NIH 3T3 STAT1-luciferase reporter, IFN-gamma, luminescence; 100% = IFN-gamma alone, no compound; activation (% of control), % at 5.5 µM; hit rate 2.6% among 200,000; AID 932, 2007;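 active = activation above the screen-wide mean activation plus 3 SD, cut at about 130% in these data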;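 note: raw ratio to IFN-gamma control signal so 100% means no change and 0% no light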
FLuc inh counter: firefly luciferase enzyme inhibitors, primary screen, artefact control for luciferase-based inhibitor screens, biochemical, luminescence, ATPLite | Luciferin 4-monooxygenase (Photinus pyralis), P08659 | 10 min | inhibition, % at 10 µM | hit rate 1.5% among 200,000;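 active = inhibition above about 50% when tested at 10 µM, limit read from the data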
Target sequence (P08659 whole entry, looked up): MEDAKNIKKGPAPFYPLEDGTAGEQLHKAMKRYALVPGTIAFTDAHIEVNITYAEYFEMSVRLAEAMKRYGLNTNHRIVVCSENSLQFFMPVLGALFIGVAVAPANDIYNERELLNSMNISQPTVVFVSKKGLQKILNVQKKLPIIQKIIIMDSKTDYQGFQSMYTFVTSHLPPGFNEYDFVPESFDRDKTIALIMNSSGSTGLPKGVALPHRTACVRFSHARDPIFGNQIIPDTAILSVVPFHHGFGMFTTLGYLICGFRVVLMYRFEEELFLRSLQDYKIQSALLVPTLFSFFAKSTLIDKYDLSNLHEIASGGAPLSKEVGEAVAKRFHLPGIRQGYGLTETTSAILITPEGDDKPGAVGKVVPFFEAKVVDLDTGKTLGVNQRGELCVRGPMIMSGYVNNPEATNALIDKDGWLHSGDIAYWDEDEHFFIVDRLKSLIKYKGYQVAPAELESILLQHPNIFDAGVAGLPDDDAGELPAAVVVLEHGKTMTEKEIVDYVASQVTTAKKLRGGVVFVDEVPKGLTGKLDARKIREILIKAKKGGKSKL
STAT3 activator: IL-6 driven STAT3 reporter potentiators, primary screen, U3A cells, luciferase, luminescence, MLSCN library; AID 871, 2007; hit rate 0.91% among 190,000; activation (% of control), % at 5.6 µM; IL-6 STAT3-luciferase reporter; 100% = signal with IL-6 EC80 alone;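 active = activation above the screen-wide mean of compound activation plus 3 SD, cut at about 130% in these data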;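 note: 0% = background luminescence of wells with medium and substrate only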
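Material: human STAT1-deficient U3A cells with stable STAT3-luciferase reporter / Probe or stimulus: IL-6 stimulus at 33 ng/mL final / Schedule: 1 h compound pre-exposure, 6 h IL-6 stimulation, 37 °C / Technique: luminescence / Read-out basis: percent of IL-6-only median luminescence / Control set: IL-6-only high control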
FLuc stim CS: FLuc activators, initial screening, artefact control for FLuc-dependent activation tests, biochemical, ATPlite luminescence; Luciferin 4-monooxygenase (Photinus pyralis), P08659; ATPlite luciferase biochemical, 10 min; 0 = ATP-free wells, 1 = DMSO control; activation factor at 10 µM; 200,000 tested, under 10 active;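 active = luciferase activation factor, scaled between plate controls, of at least 2 with compound at 10 µM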
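test system = cell-free luciferase reagent | medium = PBS as buffer for the ATP substrate | dosing = test compounds dosed from 2 mM stocks in 100% DMSO | incubation = 10 min at ambient temperature | detection = luminescence measurement of luciferase light output | benchmarks = low control with PBS replacing ATP, high control enzyme plus ATP without compound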
STAT1 blocker: STAT1 signaling inhibitors, primary screen, cell-based, HTS, luciferase reporter; hit rate 0.35% among 200,000; NIH 3T3 STAT1-luciferase reporter, IFN-gamma, luminescence; AID 920, 2007; inhibition, % at 5.5 µM;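 active = inhibition above a set limit, the mean inhibition across all tested compounds plus 3 SD, cut at about 34% in these data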;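 note: 0% = IFN-gamma with DMSO and 100% = IFN-gamma with 300 µM nifuroxazide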
STAT3 inh-1: IL-6 driven STAT3 reporter inhibitors, primary screen, U3A cells, luciferase, luminescence, MLSCN library | IL-6 STAT3-luciferase reporter; host cell line lacks STAT1 | inhibition, % at 5.5 µM | hit rate 0.89% among 190,000 | AID 862, 2007;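 active = inhibition above the mean inhibition across all screened compounds plus 3 SD, cut at about 44% in these data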;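 note: 0% = DMSO only wells and 100% = 100 µM nifuroxazide control wells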
STAT3 inh-2: STAT3 reporter inhibitors, retest of hits, confirmation, U3A cells, luciferase, luminescence; shares compounds with STAT3 inh-1; IL-6 STAT3 luciferase reporter; cell line lacks STAT1; inhibition, % at 5.7 µM; hit rate 45% among 1,200; AID 1265, 2008;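 active = inhibition above the hit cutoff computed for the primary STAT3 screen, cut at about 44% in these data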;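 note: 0% = IL-6 plus DMSO and 100% = IL-6 plus nifuroxazide control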
NFkB inh STAT3ct: NF-kB reporter inhibitors in human cells, confirmation, counter-screen for STAT3 inhibitor project, cell-based, HEK293T, luciferase, TNF-alpha stimulus; shares compounds with STAT3 inh-1; TNF-alpha induced; inhibition, % at 5.7 µM; hit rate 36% among 1,200; AID 1308, 2008;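 active = inhibition above the mean of solvent-only control wells plus 3 SD, cutoff set per campaign, cut at about 13% in these data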;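 note: 0% = TNF-alpha with DMSO and 100% = TNF-alpha with MG high control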
STAT1 inh 2: STAT1 reporter inhibitors, IFN-gamma induced, confirmation, counter-screen for STAT3 inhibitor project, cell-based, NIH 3T3, luciferase luminescence; shares compounds with STAT3 inh-1; NIH 3T3 STAT1-luciferase reporter; inhibition, % at 5.7 µM; hit rate 27% among 1,200;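 active = inhibition above the mean plus 3 SD of solvent-only control wells, limit set per screening run, cut at about 16% in these data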;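 note: 0% = DMSO with IFN-gamma and 100% = nifuroxazide control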
STAT1 act conf: STAT1 signaling activators, confirmation, cell-based, HTS, luciferase reporter | shares compounds with STAT1 act | NIH 3T3 STAT1-luciferase reporter, IFN-gamma potentiation, luminescence; 100% = IFN-gamma EC80 alone, no compound | activation (% of control), % at 5.7 µM | hit rate 97% among 1,200 | AID 1262, 2008;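 active = activation above a set limit carried over from the earlier primary STAT1 screen, cut at about 140% in these data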;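 note: simple ratio to median IFN-gamma plus DMSO wells so 0% means no light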
NFkB act STAT1ct: NF-kB reporter activators, TNF-alpha stimulated, counter-screen for STAT1 activator project, cell-based, HEK293T, luciferase luminescence. shares compounds with STAT1 act. 100% = TNF-alpha with vehicle only. activation (% of control), % at 5.7 µM. hit rate 43% among 1,200. AID 1306, 2008;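 active = activation above the mean of solvent-only control wells plus 3 SD, set per campaign, cut at about 130% in these data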;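 note: TNF-alpha given at a submaximal dose yielding about 80% of full reporter signal; values are well signal over median control so 100% means no change and 0% no light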
STAT3 act STAT1c: STAT3 reporter activation by STAT1 hits, confirmation, counter-screen for STAT1 activator project, U3A cells, luciferase, luminescence; hit rate 46% among 1,200; IL-6; cells lack STAT1; 100 = IL-6 alone, no compound effect; shares compounds with STAT1 act; AID 1316, 2008; activation (% of control), % at 5.7 µM;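 active = activation above the solvent-only control well mean plus 3 SD, set per plate batch, cut at about 110% in these data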;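 note: 0% = no luminescence and 100% = median IL-6 plus DMSO wells; higher means more STAT3 reporter activation so hits are non-selective activators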
Starred values were filed as active, the others as inactive; / = no result shown. In the library only some 4.9% were active in any assay of this set; here they are far more common.

SMILES	STAT1 act	FLuc inh counter	STAT3 activator	FLuc stim CS	STAT1 blocker	STAT3 inh-1	STAT3 inh-2	NFkB inh STAT3ct	STAT1 inh 2	STAT1 act conf	NFkB act STAT1ct	STAT3 act STAT1c
CC(=Nc1ccc(C)cc1)c1sc2ccccc2c1O	153.9*	85.2*	53.7	0.1	-58.9	56.1*	9.5	-35.2	-153.4	247.9*	103.7	88.0
Cc1ccc(C)c(C(=O)COC(=O)c2cc([N+](=O)[O-])ccc2NCCO)c1	96.6	-10.0	98.1	1.1	3.7	-2.8	/	/	/	/	/	/
COc1ccc2[nH]c3c(c2c1)CCn1c-3nc2ccccc2c1=O	153.0*	42.0	60.7	0.6	-54.7	51.3*	14.4	-32.3	-178.5	297.6*	116.4	93.3
COc1cccc(C=Nc2ccc3c(c2)OCCO3)c1O	101.3	96.0*	62.6	0	0.0	49.0*	3.8	2.8	-13.2	/	/	/
O=C(Nc1ccc(S(=O)(=O)N2CCCC2)cc1)c1ccc(CN2CCc3ccccc3C2)cc1	81.0	-1.5	29.2	1	20.9	82.1*	84.8*	33.7*	2.1	/	/	/
COc1ccc(NC(=S)c2ccncc2)cc1	94.7	-0.4	92.1	1	6.0	8.9	/	/	/	/	/	/
S=C(NC1CCCC1)N1CCN(c2ccc(Cl)cc2)CC1	92.0	-3.8	92.4	1	6.7	16.6	/	/	/	/	/	/
Cn1c(N/N=C/c2cc3ccccc3nc2Cl)nc2ccccc21	101.3	96.0*	56.0	0	-1.5	53.2*	28.3	24.6*	10.1	/	/	/
O=C(/C=C\Nc1ccc2c(c1)OCO2)c1ccc(Cl)s1	157.4*	87.1*	52.9	0.1	-66.2	62.0*	13.7	10.5	-96.7	199.8*	88.2	83.1
CCN(CC)S(=O)(=O)c1ccc(N2CCOCC2)c(NC(=O)c2cc([N+](=O)[O-])ccc2Cl)c1	98.8	-9.2	102.1	1.1	0.6	-0.1	/	/	/	/	/	/
COc1ccc(-c2csc(N3C(=N)SCC3=O)n2)cc1	164.1*	5.8	61.9	0.9	-71.8	50.0*	-14.3	-36.7	-191.3	293.9*	104.3	112.1*
Cc1ccc(S(=O)(=O)N2CCOCC2)cc1NC(=O)COC(=O)Cc1ccsc1	90.0	-8.0	98.0	1.1	11.0	-1.9	/	/	/	/	/	/
Cc1cc(C)n(C(=O)CNC(=O)/C=C/c2ccccc2)n1	101.0	-1.8	96.9	1	-3.3	7.0	/	/	/	/	/	/
Clc1cccc(N/N=C/c2ccncc2)c1	112.1	0.2	93.6	1	-10.3	5.6	/	/	/	/	/	/
Cc1sc2nc(C)n(/N=C/c3ccc(O)cc3O)c(=O)c2c1C	86.0	-6.8	85.6	1.1	13.7	18.5	/	/	/	/	/	/
COc1cc(/C=N/Nc2nc(Nc3ccccc3)nc(N3CCCCC3)n2)ccc1OCC(=O)O	102.6	50.8*	102.9	0.5	-2.9	1.5	/	/	/	/	/	/
CCOc1ccc(C(=O)NCCc2ccccc2)cc1	95.8	72.8*	53.2	0.3	4.5	54.9*	31.0	7.6	-48.6	/	/	/
COc1ccccc1N/C=C/C(=C(C#N)C#N)N(C)C	111.3	-4.9	112.4	1	-14.5	-8.9	/	/	/	/	/	/
COc1ccc(CNC(=O)C/C(C)=N/NC(=O)COc2ccc(C)cc2Br)cc1	98.6	-1.4	105.0	1	1.1	0.1	/	/	/	/	/	/
O=C(O)c1ccc(Cl)cc1NC(=O)C1CCCO1 (stereo not given)	99.8	-4.2	107.7	1	-2.3	-5.4	/	/	/	/	/	/
Cc1ccc(-c2nc3cc(NC(=O)C(C)C)ccc3o2)cc1	187.6*	41.6	63.4	0.6	-95.4	45.2*	-0.9	-37.6	-216.5	321.3*	126.2	103.7
COc1ccc(-c2cc(C(=O)Nc3nc4ccccc4s3)c3ccccc3n2)cc1OC	103.1	0.6	110.5	1	-3.5	-9.8	/	/	/	/	/	/
COc1ccc(-c2cn(-c3ccc(OC)cc3)c3[n+]2-c2ccccc2CC3)cc1	73.7	-7.7	37.5	1.1	29.1	73.2*	79.0*	3.3	23.4*	/	/	/
COc1ccc(-n2ncc3c(NC(C)C)ncnc32)cc1	151.0*	77.0*	54.6	0.2	-55.7	55.7*	13.6	-39.0	-145.5	246.2*	109.1	95.6
Cc1ccc(-c2nc3cc(NC(=O)C(C)C)ccc3o2)cc1C	194.9*	55.9*	50.4	0.4	-105.5	60.7*	14.5	-32.3	-203.5	272.1*	92.6	73.3
COc1ccc2c(=O)c(-c3ccc4c(c3)OCO4)coc2c1	163.9*	65.5*	51.6	0.3	-70.2	55.1*	26.0	-11.9	-104.1	217.5*	96.9	79.8
CCOc1ccc(N(CC(=O)N/N=C/c2cccnc2)S(C)(=O)=O)cc1	97.7	-3.5	103.8	1	1.6	3.0	/	/	/	/	/	/
Cc1csc(NC(=O)C2COc3ccccc3O2)n1 (stereo not given)	160.1*	48.2	52.7	0.5	-56.6	57.1*	35.8	-21.4	-96.3	197.9*	105.1	78.4
c1ccc(N2CCN(c3ccccc3)C2c2ccncc2)cc1	102.5	1.4	109.3	1	-2.7	-9.7	/	/	/	/	/	/
CC(C)CN=C(NS(=O)(=O)c1ccccc1)C(Cl)(Cl)Cl	79.6	-3.8	95.8	1	22.8	5.9	/	/	/	/	/	/
